This is an account of results in ChEMBL document CHEMBL1136943, “Nocathiacin analogs: Synthesis and antibacterial activity of novel water-soluble amides” (Bioorg Med Chem Lett, 2009).

Each structure is given as a SMILES string. Values after ≈ are worked out from the molar mass of the structure shown.

Test [1] concerns Staphylococcus aureus. Description: Antibacterial activity against Staphylococcus aureus MB2865 in liquid culture by turbidity method. It counts as functional. In short, it runs like this:
(§1)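 MIC is the lowest concentration giving 100% inhibition of bacterial growth in liquid culture, read by turbidity.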

Test [2] concerns Enterococcus faecalis. As to the kind of experiment: Antibacterial activity against Enterococcus faecalis. The test is classed as functional. The procedure, abridged: as §1
A further test concerns Streptococcus pneumoniae. As to the kind of experiment: Antibacterial activity against Streptococcus pneumoniae CL2883 in liquid culture by turbidity method. The test is classed as functional. The procedure, abridged:
as §1

Test [3] has as its system Enterococcus faecalis. As to the kind of experiment: Antibacterial activity against Enterococcus faecalis C21560 in liquid culture by turbidity method. The test is classed as functional. The procedure, abridged:
as §1

Test [4] has as its system Staphylococcus aureus. As to the kind of experiment: Antibacterial activity against Staphylococcus aureus infected in mouse model assessed as reduction of >= 2 log 10 cfu kidney burden. The test is classed as functional. The procedure, abridged:
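Systemic S. aureus infection mouse model (SATOA). Compounds were given iv; […]. Kidney bacterial burden (cfu) was compared with untreated control. ED99 is the dose giving a reduction of at least 2 log10 cfu in kidney burden.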

Test [5] addresses T1, Type-2 angiotensin II receptor (Homo sapiens, UniProt P50052).
T1 sequence (P50052 whole entry): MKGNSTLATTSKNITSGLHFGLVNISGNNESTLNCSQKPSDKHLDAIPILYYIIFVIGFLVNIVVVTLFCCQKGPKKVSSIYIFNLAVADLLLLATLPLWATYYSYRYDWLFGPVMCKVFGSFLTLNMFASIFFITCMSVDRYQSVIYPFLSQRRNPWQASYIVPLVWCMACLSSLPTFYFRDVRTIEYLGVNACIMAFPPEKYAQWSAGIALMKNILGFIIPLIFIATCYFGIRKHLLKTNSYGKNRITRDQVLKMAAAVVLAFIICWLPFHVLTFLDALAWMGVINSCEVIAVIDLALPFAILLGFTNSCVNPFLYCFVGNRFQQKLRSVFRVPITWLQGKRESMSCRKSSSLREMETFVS
As to the kind of experiment: Inhibition of AT2 receptor. In short, it runs like this: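 AT2 IC50 derived from four dose levels per compound, following a published protocol.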

The test system of test [6] is Staphylococcus aureus. Description: Antibacterial activity against Staphylococcus aureus infected in mouse model assessed as reduction of kidney burden iv relative to control.

In the case of `C=C(NC(=O)c1csc(-c2nc3c(cc2O)-c2nc(cs2)C(=O)N[C@@H]([C@@H](C)O)C(=O)N/C(=C(\C)OC)c2nc(cs2)C(=O)N[C@@H]2c4nc(cs4)C(=O)N[C@@H](COC(=O)c4c5c6c(cccc6n4O)COC(=O)[C@@H](O[C@H]4C[C@](C)(O)[C@H](N(C)C)[C@H](C)O4)[C@H]2OC5)c2nc-3cs2)n1)C(N)=O` [MJ347-81F4 A], the minimal inhibitory concentration (MIC) is 0.007 µg/mL (≈ 4.87 nM) in the test with Staphylococcus aureus [1], 0.015 µg/mL (≈ 10.4 nM) against Enterococcus faecalis [2], 0.002 µg/mL (≈ 1.39 nM) against Streptococcus pneumoniae and 0.03 µg/mL (≈ 20.9 nM) in the test on Enterococcus faecalis [3].
Turning to `CO/C(C)=C1/NC(=O)[C@H]([C@@H](C)O)NC(=O)c2csc(n2)-c2cc(O)c(-c3nc(C(=O)NCCCN4CCOCC4)cs3)nc2-c2csc(n2)[C@@H]2COC(=O)c3c4c5c(cccc5n3O)COC(=O)[C@@H](O[C@H]3C[C@](C)(O)[C@H](N(C)C)[C@H](C)O3)[C@@H](OC4)[C@H](NC(=O)c3csc1n3)c1nc(cs1)C(=O)N2`, the minimum inhibitory concentration (MIC) is 0.011 µg/mL (≈ 7.35 nM) with Staphylococcus aureus [1], 0.007 µg/mL (≈ 4.68 nM) against Streptococcus pneumoniae and 0.016 µg/mL (≈ 10.7 nM) in the test on Enterococcus faecalis [3]. Also, the ED99 in the test with Staphylococcus aureus [4] amounted to 0.24 mg/kg. Moreover, half-maximal inhibition in test [5] (IC50) was put at 260 nM. Also, the Activity in the test with Staphylococcus aureus [6] turned out to be 4.68.
